Reference: ChEMBL document CHEMBL1123346, “Pyrimidinones. 3. N-substituted 6-phenylpyrimidinones and pyrimidinediones with diuretic/hypotensive and antiinflammatory activity” (J Med Chem, 1986)

What was measured:
[1] = Sodium salt excretion in conscious rat at the dose of 10 mg/kg expressed as urinary excretion in treated rats/urinary excretion in control rats; format: ADME, organism-based, Urine; set-up: dose 10 mg/kg; details: in vivo
Summary of the method: (§1)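 Male rats (~160 g) fasted 24 h, water withheld 1.5 h; oral gavage of compound (0.3-100 mg/kg) in 25 mL/kg saline with 0.5% carboxymethylcellulose; 5 h urine collection in metabolism cages. Urine volume, Na+ and K+ (flame photometry) expressed as treated/control excretion ratio.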

Rattus norvegicus [2] = assay: Compound was tested for inhibition of RPAR administered perorally at 100 mg/kg dose; format: functional; details: route oral
Summary of the method: (§2)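 Male Wistar rats (180-200 g), 5-10/group, dosed orally (water with Tween-80 suspension) 1 h before iv sensitization with 1 mg bovine serum albumin; 24-h fasted. 60 min later subplantar challenge with 200 µg anti-BSA in left hindpaw. Paw swelling by mercury displacement plethysmography at 2 h post-challenge.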

Rattus norvegicus [3] = assay: Compound was tested for urinary volume excretion in conscious rat at the dose of 30 mg/kg expressed as urinary excretion in treated rats/urinary excretion in control rats; format: ADME, organism-based, Urine; set-up: dose 30 mg/kg; details: in vivo; summary of the method: as §1
[4] = Potassium salt excretion in conscious rat at the dose of 3.0 mg/kg expressed as urinary excretion in treated rats/urinary excretion in control rats; format: ADME, organism-based, Urine; set-up: dose 3 mg/kg; details: in vivo; summary of the method: as §1
[5] = Potassium salt excretion in conscious rat at the dose of 30 mg/kg expressed as urinary excretion in treated rats/urinary excretion in control rats; format: ADME, organism-based, Urine; set-up: dose 30 mg/kg; details: in vivo; summary of the method: as §1
[6] = Potassium salt excretion in conscious rat at the dose of 100 mg/kg expressed as urinary excretion in treated rats/urinary excretion in control rats; format: ADME, organism-based, Urine; set-up: dose 100 mg/kg; details: in vivo; summary of the method: as §1
[7] = Sodium salt excretion in conscious rat at the dose of 1.0 mg/kg expressed as urinary excretion in treated rats/urinary excretion in control rats; format: ADME, organism-based, Urine; set-up: dose 1 mg/kg; details: in vivo; summary of the method: as §1
Rattus norvegicus [8] = assay: Compound was tested for inhibition of RPAR administered perorally at 50 mg/kg dose; format: functional; details: route oral; summary of the method: as §2
[9] = Sodium salt excretion in conscious rat at the dose of 0.3 mg/kg expressed as urinary excretion in treated rats/urinary excretion in control rats; format: ADME, organism-based, Urine; set-up: dose 0.3 mg/kg; details: in vivo; summary of the method: as §1
Rattus norvegicus [10] = assay: Compound was tested for urinary volume excretion in conscious rat at the dose of 1.0 mg/kg expressed as urinary excretion in treated rats/urinary excretion in control rats; format: ADME, organism-based, Urine; set-up: dose 1 mg/kg; details: in vivo; summary of the method: as §1
[11] = Potassium salt excretion in conscious rat at the dose of 10 mg/kg expressed as urinary excretion in treated rats/urinary excretion in control rats; format: ADME, organism-based, Urine; set-up: dose 10 mg/kg; details: in vivo; summary of the method: as §1
Rattus norvegicus [12] = assay: Blood pressure change in rats after oral administration of 50 mg/kg dose after 4 hours; format: functional
Summary of the method: (§3)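 Restrained female Sprague–Dawley rats with indwelling aortic cannulas exteriorized at the nape; direct arterial pressure via transducer, mean pressure by electrical integration of phasic pressure. Readings before and 4 and 24 h after oral dosing (carboxymethylcellulose suspension, 10 mL/kg). Value is change in mean arterial pressure, averaged over two animals.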

[13] = Sodium salt excretion in conscious rat at the dose of 100 mg/kg expressed as urinary excretion in treated rats/urinary excretion in control rats; format: ADME, organism-based, Urine; set-up: dose 100 mg/kg; details: in vivo; summary of the method: as §1
Rattus norvegicus [14] = organism: Rattus norvegicus; assay: Diuretic activity in rats; format: functional, Urine
Summary of the method: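 Male rats (~160 g) fasted 24 h, water withheld 1.5 h, both withheld during test. Gavage 25 mL/kg 0.9% saline with 0.5% carboxymethylcellulose containing compound at 40 mg/kg; urine collected 5 h in metabolism cages. Two-stage test, T/C urine volume per stage; active if product of stage T/Cs ≥3.34.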

Rattus norvegicus [15] = assay: Compound was tested for urinary volume excretion in conscious rat at the dose of 3.0 mg/kg expressed as urinary excretion in treated rats/urinary excretion in control rats; format: ADME, organism-based, Urine; set-up: dose 3 mg/kg; details: in vivo; summary of the method: as §1
[16] = Potassium salt excretion in conscious rat at the dose of 0.3 mg/kg expressed as urinary excretion in treated rats/urinary excretion in control rats; format: ADME, organism-based, Urine; set-up: dose 0.3 mg/kg; details: in vivo; summary of the method: as §1
[17] = Potassium salt excretion in conscious rat at the dose of 1.0 mg/kg expressed as urinary excretion in treated rats/urinary excretion in control rats; format: ADME, organism-based, Urine; set-up: dose 1 mg/kg; details: in vivo; summary of the method: as §1
Rattus norvegicus [18] = assay: Compound was tested for urinary volume excretion in conscious rat at the dose of 10 mg/kg expressed as urinary excretion in treated rats/urinary excretion in control rats; format: ADME, organism-based, Urine; set-up: dose 10 mg/kg; details: in vivo; summary of the method: as §1
Rattus norvegicus [19] = assay: Compound was tested for inhibition of RPAR administered perorally at 25 mg/kg dose; format: functional; details: route oral; summary of the method: as §2
Rattus norvegicus [20] = assay: Blood pressure change in rats after oral administration of 50 mg/kg dose after 24 hours; format: functional; summary of the method: as §3
Rattus norvegicus [21] = assay: Compound was tested for urinary volume excretion in conscious rat at the dose of 100 mg/kg expressed as urinary excretion in treated rats/urinary excretion in control rats; format: ADME, organism-based, Urine; set-up: dose 100 mg/kg; details: in vivo; summary of the method: as §1
[22] = Sodium salt excretion in conscious rat at the dose of 3.0 mg/kg expressed as urinary excretion in treated rats/urinary excretion in control rats; format: ADME, organism-based, Urine; set-up: dose 3 mg/kg; details: in vivo; summary of the method: as §1
Rattus norvegicus [23] = assay: Compound was tested for urinary volume excretion in conscious rat at the dose of 0.3 mg/kg expressed as urinary excretion in treated rats/urinary excretion in control rats; format: ADME, organism-based, Urine; set-up: dose 0.3 mg/kg; details: in vivo; summary of the method: as §1
[24] = Sodium salt excretion in conscious rat at the dose of 30 mg/kg expressed as urinary excretion in treated rats/urinary excretion in control rats; format: ADME, organism-based, Urine; set-up: dose 30 mg/kg; details: in vivo; summary of the method: as §1
Rattus norvegicus [25] = assay: Compound was tested for blood pressure change in rats after oral administration of 50 mg/kg dose after 24 hours; format: functional; summary of the method: as §3
Rattus norvegicus [26] = assay: Compound was tested for blood pressure change in rats after oral administration of 50 mg/kg dose after 4 hours; format: functional; summary of the method: as §3

Na+ excretion [1]	Urinary volume (Rattus norvegicus [3])	K+ excretion [4]	K+ excretion [5]	K+ excretion [6]	Na+ excretion [7]	Na+ excretion [9]	Urinary volume (Rattus norvegicus [10])	K+ excretion [11]	Na+ excretion [13]	Urinary volume (Rattus norvegicus [15])	K+ excretion [16]	K+ excretion [17]	Urinary volume (Rattus norvegicus [18])	Urinary volume (Rattus norvegicus [21])	Na+ excretion [22]	Urinary volume (Rattus norvegicus [23])	Na+ excretion [24]	SMILES	Diuretic activity (Rattus norvegicus [14])	further results
2.1	2.5	1.3	2.2	2.2	1.2	1	0.9	1.7	2.8	1.4	1.1	1	2.3	2.8	1.3	1	2.5	Cn1c(N)nc(-c2ccccc2)c(Br)c1=O	5.52	inhibition in vivo at 100 mg/kg (Rattus norvegicus [2]): 74%; inhibition in vivo at 50 mg/kg (Rattus norvegicus [8]): 64%; MABP change (Rattus norvegicus [12]): -12 mmHg; inhibition in vivo at 25 mg/kg (Rattus norvegicus [19]): 36%; MABP change (Rattus norvegicus [20]): -7 mmHg
2.4	2.6	1.6	1.5	1.7	2	1.7	2.3	1.5	2.5	2.2	1.2	1.6	2.4	2.7	2.1	1.9	2.4	NS(=O)(=O)c1cc2c(cc1Cl)NCNS2(=O)=O [HYDROCHLOROTHIAZIDE]	7.18	MABP change (Rattus norvegicus [25]): 2 mmHg; MABP change (Rattus norvegicus [26]): 0 mmHg
